Test results from ChEMBL document CHEMBL5104215, “Synthesis of full-length homodimer αD-VxXXB that targets human α7 nicotinic acetylcholine receptors” (RSC Med Chem, 2022).
The source made the active and inactive calls. No cut-off for these calls is given here. Positions of bridges follow the written chain, without caps; N, C: chain ends. Non-standard residues stand in square brackets, D forms with d. Residues, ends and D or L forms follow the SMILES beside them. Chains are numbered I, II in the order given. Nle = CCCC[C@H](N)C(=O)O

Tests used:
[1] = target: T1, Neuronal acetylcholine receptor subunit alpha-7 (Homo sapiens, UniProt P36544); test: Negative allosteric modulation activity at alpha7 nAChR in human SH-SY5Y cells assessed as inhibition of choline induced intracellular calcium by FLIPR assay; format: cell-based
T1 sequence (P36544 whole entry): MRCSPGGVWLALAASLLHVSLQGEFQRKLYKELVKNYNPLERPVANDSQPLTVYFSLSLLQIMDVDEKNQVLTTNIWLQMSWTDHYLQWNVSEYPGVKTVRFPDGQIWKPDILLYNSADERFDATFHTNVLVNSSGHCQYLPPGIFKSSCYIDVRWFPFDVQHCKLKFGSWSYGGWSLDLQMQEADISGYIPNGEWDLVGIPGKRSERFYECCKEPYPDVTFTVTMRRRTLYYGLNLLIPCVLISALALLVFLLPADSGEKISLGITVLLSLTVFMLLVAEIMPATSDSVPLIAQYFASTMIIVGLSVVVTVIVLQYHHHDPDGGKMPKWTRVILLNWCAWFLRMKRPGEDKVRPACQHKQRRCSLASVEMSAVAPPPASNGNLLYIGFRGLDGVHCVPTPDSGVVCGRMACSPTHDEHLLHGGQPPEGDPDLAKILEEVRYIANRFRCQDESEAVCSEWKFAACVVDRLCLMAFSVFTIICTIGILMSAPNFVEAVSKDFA

[2] = target: Acetylcholine-binding protein (Lymnaea stagnalis) (UniProt P58154); test: Displacement of [3H]-epibatidine from recombinant Lymnaea stagnalis Acetylcholine-binding protein assessed as inhibition of [3H]-epibatidine binding at 40 uM by radioligand saturation binding assay
Chain of Acetylcholine-binding protein (Lymnaea stagnalis) (P58154 whole entry): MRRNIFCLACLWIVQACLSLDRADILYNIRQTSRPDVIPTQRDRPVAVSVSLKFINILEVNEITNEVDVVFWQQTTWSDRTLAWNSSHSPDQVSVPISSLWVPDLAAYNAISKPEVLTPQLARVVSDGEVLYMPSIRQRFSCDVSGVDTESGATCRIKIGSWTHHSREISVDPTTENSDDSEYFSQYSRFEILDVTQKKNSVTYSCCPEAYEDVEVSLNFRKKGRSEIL
In short: (§1)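 Saturation binding of [3H]-epibatidine to recombinantly expressed Ls-AChBP was run without peptide and with a fixed peptide concentration (20 μM or 40 μM, depending on the peptide). Data are means ± SEM of triplicates from three independent experiments.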

[3] = target: Acetylcholine-binding protein (Lymnaea stagnalis) (UniProt P58154); test: Displacement of [3H]-epibatidine from recombinant Lymnaea stagnalis Acetylcholine-binding protein assessed as inhibition of [3H]-epibatidine binding by radioligand saturation binding assay; details: filed as negative allosteric modulator; in short: as §1
[4] = target: T1, Neuronal acetylcholine receptor subunit alpha-7; test: Negative allosteric modulation activity at alpha7 nAChR in human SH-SY5Y cells assessed as fold change in inhibition of choline induced intracellular calcium by FLIPR assay relative to CTD(21-50); format: cell-based; details: filed as negative allosteric modulator
[5] = target: Acetylcholine-binding protein (Lymnaea stagnalis) (UniProt P58154); test: Displacement of [3H]-epibatidine from recombinant Lymnaea stagnalis Acetylcholine-binding protein assessed as fold change in inhibition of [3H]-epibatidine binding by radioligand binding assay relative to CTD(21-50); details: filed as negative allosteric modulator
In short: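 Competition binding: peptides displaced [3H]-epibatidine from recombinantly expressed Lymnaea stagnalis AChBP. IC50 came from concentration–response curves. The ratio is each peptide's IC50 divided by the IC50 of the CTD(21–50) reference. Data are means ± SEM of triplicates from three independent experiments.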

[6] = target: Acetylcholine-binding protein (Lymnaea stagnalis, UniProt P58154); test: Displacement of [3H]-epibatidine from recombinant Lymnaea stagnalis Acetylcholine-binding protein by radioligand binding assay
Chain of Acetylcholine-binding protein (P58154 whole entry): as above
In short: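 Competition binding: peptide concentration series against [3H]-epibatidine bound to recombinantly expressed Ls-AChBP; IC50 taken from concentration–response curves of displacement. Values are means ± SEM of triplicates from three independent experiments.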

[7] = target: Acetylcholine-binding protein (Lymnaea stagnalis) (UniProt P58154); test: Displacement of [3H]-epibatidine from recombinant Lymnaea stagnalis Acetylcholine-binding protein assessed as inhibition of [3H]-epibatidine binding at 20 uM by radioligand saturation binding assay; in short: as §1

Compound: CC[C@H](C)[C@@H]1NC(=O)[C@H](CC(N)=O)NC(=O)[C@H]([C@@H](C)O)NC(=O)[C@H](CCCNC(=N)N)NC(=O)[C@H](CC(=O)O)NC(=O)[C@H](CO)NC(=O)[C@@H]2CCCN2C(=O)[C@H](Cc2c[nH]c3ccccc23)NC(=O)CNC(=O)[C@H](CCCNC(=N)N)NC(=O)[C@@H](N)CSSC[C@H](N)C(=O)N[C@@H]([C@@H](C)CC)C(=O)N[C@@H]([C@@H](C)CC)C(=O)N[C@@H](CC(N)=O)C(=O)N[C@@H]([C@@H](C)O)C(=O)N[C@@H](CCCNC(=N)N)C(=O)N[C@@H](CC(=O)O)C(=O)N[C@@H](CO)C(=O)N2CCC[C@H]2C(=O)N[C@@H](Cc2c[nH]c3ccccc23)C(=O)NCC(=O)N[C@@H](CCCNC(=N)N)C(=O)N[C@H](C(=O)O)CSSC[C@@H](C(=O)O)NC(=O)[C@H]([C@@H](C)CC)NC1=O (I: H-CIINTRDSPWGRC-OH / II: H-CRGWPSDRTNIIC-OH; disulfide I:1-II:1, I:13-II:13)
- IC50 [1]: 46 µM

Compound: CCCC[C@@H]1N[C@@H](CO)C(=O)NCC(=O)N[C@H]2CSSC[C@@H]3NC(=O)[C@H](C(C)C)NC(=O)[C@H](Cc4ccc(O)cc4)NC(=O)[C@H](Cc4cnc[nH]4)NC(=O)[C@H](Cc4c[nH]c5ccccc45)NC(=O)[C@H](CCCNC(=N)N)NC(=O)[C@H](CCCNC(=N)N)NC(=O)CNC(=O)[C@H](Cc4cnc[nH]4)NC(=O)CNC(=O)[C@@H]4CSSC[C@H](NC(=O)[C@@H]5CCCN5C(=O)[C@H](CCCNC(=N)N)NC(=O)[C@H](CC(N)=O)NC(=O)CNC(=O)[C@H](CSSC[C@H](NC(=O)[C@@H]5CCCN5C(=O)CN)C(=O)N[C@@H](CO)C(=O)N4)NC(=O)[C@H]([C@@H](C)O)NC3=O)C(=O)N[C@@H](CSSC[C@@H](C(=O)O)NC(=O)[C@H](CCCNC(=N)N)NC(=O)[C@H]([C@@H](C)O)NC(=O)[C@H](CCCNC(=N)N)N[C@@H](CCCC)C(=O)NC2=O)C(=O)NC1=O
- IC50 [1]: 0.023 µM
- inhibition [2]: 29%
- Activity [3]: Active
- fold change (FC) [4]: 8
- fold change (FC) [5]: 2
- IC50 [6]: 10 µM

Compound: CCCC[C@@H]1NC(=O)[C@H](CO)NC(=O)CNC(=O)[C@@H](NC(=O)[C@H](CCCC)NC(=O)[C@H](CCCNC(=N)N)NC(=O)[C@@H](N)[C@@H](C)O)CSSC[C@@H]2NC(=O)[C@H]([C@@H](C)O)NC(=O)[C@@H]3CSSC[C@@H](C(=O)N4CCC[C@H]4C(=O)NCC(=O)O)NC(=O)[C@H](CO)NC(=O)[C@H](CSSC[C@H](NC(=O)[C@H](CO)NC1=O)C(=O)N1CCC[C@H]1C(=O)N[C@@H](CCCNC(=N)N)C(=O)N[C@@H](CC(N)=O)C(=O)NCC(=O)N3)NC(=O)CNC(=O)[C@H](Cc1cnc[nH]1)NC(=O)CNC(=O)[C@H](CCCNC(=N)N)NC(=O)[C@H](CCCNC(=N)N)NC(=O)[C@H](Cc1c[nH]c3ccccc13)NC(=O)[C@H](Cc1cnc[nH]1)NC(=O)[C@H](Cc1ccc(O)cc1)NC(=O)[C@H](C(C)C)NC2=O (H-TR[Nle]CGS[Nle]SCPRNGCTCVYHWRRGHGCSCPG-OH; disulfide 4-16, 9-26, 14-28)
- IC50 [1]: 0.176 µM
- Activity [3]: Active
- inhibition [7]: 20%
- IC50 [6]: 20 µM

Compound: CC[C@H](C)[C@@H]1NC(=O)[C@H](CC(N)=O)NC(=O)[C@H]([C@@H](C)O)NC(=O)[C@H](CCCNC(=N)N)NC(=O)[C@H](CC(=O)O)NC(=O)[C@H](CO)NC(=O)[C@@H]2CCCN2C(=O)[C@H](Cc2c[nH]c3ccccc23)NC(=O)CNC(=O)[C@H](CCCNC(=N)N)NC(=O)[C@@H](N)CSSC[C@H](NC(=O)[C@H](CCC(=O)O)NC(=O)[C@H](CO)NC(=O)[C@H](CCC(=O)O)NC(=O)[C@H](CC(=O)O)NC(=O)[C@@H](N)CC(=O)O)C(=O)N[C@@H]([C@@H](C)CC)C(=O)N[C@@H]([C@@H](C)CC)C(=O)N[C@@H](CC(N)=O)C(=O)N[C@@H]([C@@H](C)O)C(=O)N[C@@H](CCCNC(=N)N)C(=O)N[C@@H](CC(=O)O)C(=O)N[C@@H](CO)C(=O)N2CCC[C@H]2C(=O)N[C@@H](Cc2c[nH]c3ccccc23)C(=O)NCC(=O)N[C@@H](CCCNC(=N)N)C(=O)N[C@H](C(=O)O)CSSC[C@@H](C(=O)N[C@@H](CCC(=O)O)C(=O)N[C@@H](CO)C(=O)N[C@@H](CCC(=O)O)C(=O)N[C@@H](CC(=O)O)C(=O)N[C@@H](CC(=O)O)C(=O)O)NC(=O)[C@H]([C@@H](C)CC)NC1=O (I: H-CRGWPSDRTNIICESEDD-OH / II: H-DDESECIINTRDSPWGRC-OH; disulfide I:1-II:6, I:13-II:18)
- IC50 [1]: 35 µM
